Values after ≈ are worked out from the molar mass of the structure shown.

Data set [1] is described as follows: Inhibition of Human immunodeficiency virus reverse transcriptase by SPA assay.
Data set [2] relates to MT4. As to the kind of experiment: Cytotoxicity against human MT4 cells up to 8.3 uM. Format: cell-based. In short, it runs like this:
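MT-4 cells in RPMI 1640 with 10% FBS or 50% NHS, run alongside the antiviral CIC95 assay; cytotoxicity checked up to the assay upper limit of 8.3 μM.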

For data set [3], the target named is Human immunodeficiency virus type 1 reverse transcriptase (Human immunodeficiency virus 1, UniProt Q72547, K103N). Nature of the data set: Inhibition of Human immunodeficiency virus reverse transcriptase K103N mutant by SPA assay. In a few lines:
(§1)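 Recombinant HIV-1 RT polymerase scintillation proximity assay run with mutant enzyme, reported as Ki (nM). Values are geometric means of at least two determinations, each within 2-fold of the mean; SEM is given where there were ≥3 determinations.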

Data set [4] concerns the target Human immunodeficiency virus type 1 reverse transcriptase (Human immunodeficiency virus 1, UniProt Q72547, Y181C). Nature of the data set: Inhibition of Human immunodeficiency virus reverse transcriptase Y181C mutant by SPA assay. In a few lines: as §1
Data set [5] has as its system Human immunodeficiency virus. Nature of the data set: Antiviral activity against Human immunodeficiency virus expressing reverse transcriptase K103N mutant infected in human MT4 cells by p24 antigen assay in the presence of 10% FBS. Format: functional. The settings on record: Human immunodeficiency virus 1, MT4; read-out: CIC95. In a few lines:
(§2)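 Antiviral spread assay in MT-4 human T-lymphoid cells kept in RPMI 1640 with 10% FBS. Value is the CIC95, the concentration inhibiting virus replication by >95%. Reported as the geometric mean of at least two determinations, all within 2-fold of the mean. Cytotoxicity was checked up to the assay upper limit of 8.3 μM.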

Data set [6] deals with Human immunodeficiency virus. As to the kind of experiment: Antiviral activity against Human immunodeficiency virus expressing wild type reverse transcriptase infected in human MT4 cells by p24 antigen assay in the presence of 10% FBS. It is filed as functional. The following applies: Human immunodeficiency virus 1, MT4; read-out: CIC95. In a few lines:
(§3)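 MT-4 human T-lymphoid cells in RPMI 1640 with either 10% FBS or 50% NHS; CIC95 taken as the concentration inhibiting virus spread/replication by >95%. Geometric mean of at least two determinations, individual values within 2-fold; SEM given when ≥3 determinations.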

The test system of data set [7] is Human immunodeficiency virus. As to the kind of experiment: Antiviral activity against Human immunodeficiency virus expressing wild type reverse transcriptase infected in human MT4 cells by p24 antigen assay in the presence of 50% normal human serum. It is filed as functional. The settings on record: Human immunodeficiency virus 1, MT4; read-out: CIC95. In short, it runs like this:
as §3

The subject of data set [8] is Human immunodeficiency virus. Nature of the data set: Antiviral activity against Human immunodeficiency virus expressing reverse transcriptase Y181C mutant infected in human MT4 cells by p24 antigen assay in the presence of 10% FBS. It is filed as functional. The settings on record: Human immunodeficiency virus 1, MT4; read-out: CIC95. In short, it runs like this:
as §2

Data set [9] is described as follows: Plasma clearance in Sprague-Dawley rat at 10 mg/kg, po and 2 mg/kg, iv. Format: ADME, organism-based. In a few lines: (§4)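 PK in Sprague-Dawley rats (iv solution in DMSO via an indwelling jugular cannula, or oral suspension in aqueous methylcellulose/Methocel) and beagle dogs (iv and oral given crossover, same vehicles). Plasma levels by LC-MS. F from oral versus iv dose-normalized AUC. Average of at least two animals; rat values within 25% of the mean.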

Data set [10] can be described thus: Solubility of the compound in water at pH 2. Format: physicochemical. In a few lines:
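Water solubility of the solid compound measured at pH 2 and at pH 7.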

A short description of data set [11]: Half life in Sprague-Dawley rat at 10 mg/kg, po and 2 mg/kg, iv. It is filed as ADME, organism-based. The following applies: in vivo. In a few lines:
as §4

A short description of data set [12]: Bioavailability in Sprague-Dawley rat at 10 mg/kg, po and 2 mg/kg, iv. Format: ADME, organism-based. The settings on record: in vivo. In a few lines: as §4
A short description of data set [13]: Plasma clearance in Beagle dog at 2 mg/kg, po and 1 mg/kg, iv. Format: ADME, organism-based, Canis lupus familiaris. In short, it runs like this:
as §4

Data set [14] is described as follows: Volume of distribution in Sprague-Dawley rat at 10 mg/kg, po and 2 mg/kg, iv. Format: ADME, organism-based. The following applies: in vivo. In short, it runs like this:
as §4

The subject of data set [15] is Rattus norvegicus. As to the kind of experiment: Dose normalised AUC in Sprague-Dawley rat at 10 mg/kg, po by LC-MS analysis. The following applies: in vivo. Further details: dose 10 mg/kg, route oral. It is filed as ADME, organism-based. In a few lines: as §4
Data set [16] can be described thus: Volume of distribution in Beagle dog at 2 mg/kg, po and 1 mg/kg, iv. The settings on record: in vivo. It is filed as ADME, organism-based, Canis lupus familiaris. In short, it runs like this: as §4
Data set [17] is described as follows: Half life in Beagle dog at 2 mg/kg, po and 1 mg/kg, iv. It is filed as ADME, organism-based, Canis lupus familiaris. The following applies: in vivo. In a few lines: as §4

The Ki is the equilibrium dissociation constant of an inhibitor or competing ligand from its target. A higher Ki goes with weaker binding. Consider `N#Cc1cc(Cl)cc(Oc2cc(NCc3n[nH]c4ncccc34)c(N)cc2Cl)c1`, for which the Ki in [1] turned out to be 2.3 nM; in data set [3], 3.8 nM; in [4] it was 3.3 nM. For the same compound, the Activity result in data set [2] was “Non-toxic”. For the same compound, the IC95 came to 40 nM in data set [5] and 24 nM in data set [6].
For `N#Cc1cc(Cl)cc(Oc2c(Cl)ccc3c2c(Cl)nn3Cc2n[nH]c3ncccc23)c1`, the IC95 in data set [7] was > 5000 nM; in data set [5] it was > 2000 nM; in [6] it was > 500 nM; in data set [8], > 2000 nM. The Ki was 46 nM in [1], 28 nM in [3] and 42 nM in data set [4]. The Activity result in [2] is on record as “Non-toxic”.
In the case of `N#Cc1cc(Cl)cc(Oc2cc3c(cc2Cl)nnn3Cc2n[nH]c3ncccc23)c1`, the values for the Ki in [1], in data set [3] and in data set [4] were > 300 nM, > 300 nM and > 900 nM, respectively. The Activity result in data set [2] was “Non-toxic”. Besides, the IC95 in data set [6] was > 833 nM.
Regarding `Cc1nc2c(Oc3cc(Cl)cc(C#N)c3)c(Cl)ccc2n1Cc1n[nH]c2ncccc12`, the IC95 in data set [7] and in [6] was > 833 nM in each case. The inhibition constant Ki in data set [1] was > 300 nM; in data set [3] it was > 600 nM; in [4], > 300 nM. Moreover, the Activity entry in data set [2] was “Non-toxic”.
Consider `N#Cc1cc(Cl)cc(Oc2cc3c(cc2Cl)ncn3Cc2n[nH]c3ncccc23)c1`, for which the Ki is 114 nM in [1], > 100 nM in [3] and > 100 nM in data set [4]. In addition, the Activity entry in data set [2] is on record as “Non-toxic”. In addition, the IC95 in data set [5] came to 732 nM; in [6] it was 693 nM.
For `NCc1cc(Cl)cc(Oc2c(Cl)ccc3c2nnn3Cc2n[nH]c3ncccc23)c1Cl`, the IC95 is 281 nM in data set [7], 232 nM in [5], 57 nM in data set [6] and 418 nM in data set [8]. The Activity result in data set [2] is “Non-toxic”.
With `N#Cc1cc(Cl)cc(Oc2c(Cl)ccc3c2[nH]c(=O)n3Cc2n[nH]c3ncccc23)c1`, the IC95 in data set [7] and in data set [6] was > 833 nM throughout. Also, the Ki in data set [1] is > 300 nM; in data set [3], > 600 nM; in data set [4], > 300 nM. Further, the Activity result in data set [2] was “Non-toxic”.
For orientation: solubility means the dissolved amount per volume that the medium holds. Lower therefore signals little dissolved substance. By half-life is commonly meant the time needed for the level to fall by half in the phase considered. Higher therefore signals slow decline. What is called bioavailability is the share of a dose that reaches the circulation, judged against a reference dose that is usually intravenous. `N#Cc1cc(Cl)cc(Oc2c(Cl)ccc3c2ncn3Cc2n[nH]c3ncccc23)c1`: the IC95 in data set [7] is 390 nM; in data set [5], 66 nM; in [6] it was 23 nM; in data set [8], 320 nM. Moreover, the Ki in data set [1] came out at 2 nM; in [3], 5.3 nM; in data set [4], 3.3 nM. The Activity entry in data set [2] is reported as “Non-toxic”. Also, the clearance in data set [9] worked out at 25.6 mL/min/kg; in data set [13] it was 2.2 mL/min/kg. For the same compound, in data set [10], the solubility worked out at 10 µg/mL (≈ 23 µM). For the same compound, the half-life was 2.4 h in [11] and 12.8 h in data set [17]. The bioavailability in [12] amounted to 36%. Also, the Vd in data set [14] was 3.3 L/kg; in data set [16], 0.37 L/kg. Moreover, the AUC/dose in [15] was 0.56 µM·h.

For the origin of these results see ChEMBL document CHEMBL1938372, “Design and synthesis of conformationally constrained inhibitors of non-nucleoside reverse transcriptase” (J Med Chem, 2011).
